# Data: ChEMBL document CHEMBL1123853, “A novel class of cardiotonics. Synthesis and pharmacological properties of [4-(substituted-amino)phenyl]pyridazinones and related derivatives” (1987)
# Legend:
# Canis familiaris [1] = organism: Canis familiaris; experiment: Positive inotropic in the isolated papillary muscle of the dog.; assay type: functional, Canis lupus familiaris
# Outline: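 Right ventricular anterior papillary muscle with septum, from mongrel dogs (7–12 kg, pentobarbital 30 mg/kg iv). It was perfused at about 100 mmHg via the septal artery with blood from a heparinized donor dog and paced at 120/min (1 ms pulses, about 1.5× threshold). Isometric tension was recorded. Saline solutions were injected intra-arterially, with amrinone as reference. ED15 (15% rise in developed tension) was taken from log dose-response curves. Results are mean ± SEM (n = 7) or mean ± range (n = 2).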
# Canis familiaris [2] = experiment: Inotropic activity determined by evaluating the % change in Systolic Blood Pressure (SBP) at a dose of 100 ug/kg administered intravenously […]; assay type: functional, Canis lupus familiaris, Muscle tissue
# Outline: (§1)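 Mongrel dogs of either sex, 7–15 kg, anesthetized with sodium pentobarbital (30 mg/kg iv), open-chest, intubated and ventilated on room air. Compounds given intravenously. A femoral artery catheter with pressure transducer recorded SBP and DBP. dP/dtmax, right ventricular contractile force, cardiac output and heart rate were also recorded, as % change at each iv dose.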
# Canis familiaris [3] = experiment: Inotropic activity determined by evaluating the % change in Diastolic Blood Pressure (DBP) at a dose of 30 ug/kg administered intravenously […]; assay type: functional, Canis lupus familiaris; outline: as §1
# Canis familiaris [4] = experiment: Inotropic activity determined by evaluating the % change in Cardiac out put (CO)at a dose of 100 ug/kg administered intravenously […]; assay type: functional, Canis lupus familiaris; outline: as §1
# Canis familiaris [5] = experiment: Inotropic activity determined by evaluating the % change in contractile force (CF) of right ventricle at a dose of 30 ug/kg administered intravenously […]; assay type: functional, Canis lupus familiaris, Heart right ventricle; outline: as §1
# Canis familiaris [6] = experiment: Inotropic activity determined by evaluating the % change in Heart Rate (HR) at a dose of 100 ug/kg administered intravenously […]; assay type: functional, Canis lupus familiaris; outline: as §1
# Canis familiaris [7] = experiment: Inotropic activity determined by evaluating the % change in Diastolic Blood Pressure (DBP) at a dose of 100 ug/kg administered intravenously […]; assay type: functional, Canis lupus familiaris; outline: as §1
# Canis familiaris [8] = experiment: Inotropic activity determined by evaluating the % change in Heart Rate (HR) at a dose of 30 ug/kg administered intravenously […]; assay type: functional, Canis lupus familiaris; outline: as §1
# Canis familiaris [9] = organism: Canis familiaris; experiment: Positive inotropic activity determined in the […](that produced 30% increase in dose- response curves [dP/dt(max)]); assay type: functional; conditions: Canis lupus familiaris
# Outline: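 In the anesthetized open-chest dog (mongrel, 7–15 kg, pentobarbital 30 mg/kg iv, ventilated on room air), compounds were given intravenously and LV dP/dtmax was recorded. The dose giving a 30% rise in dP/dtmax was read from the dose-response curves. Results are mean ± SEM (n = 3) or mean ± range (n = 2).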
# Canis familiaris [10] = experiment: Inotropic activity determined by evaluating the % change in Systolic Blood Pressure (SBP) at a dose of 30 ug/kg administered intravenously […]; assay type: functional, Canis lupus familiaris, Muscle tissue; outline: as §1
# Canis familiaris [11] = experiment: Inotropic activity determined by evaluating the maximum rate of rise in left ventricular pressure at a dose of 30 ug/kg administered intravenously […]; assay type: functional, Canis lupus familiaris, Muscle tissue; outline: as §1
# Canis familiaris [12] = experiment: Inotropic activity determined by evaluating the % change in Cardiac out put (CO)at a dose of 30 ug/kg administered intravenously […]; assay type: functional, Canis lupus familiaris; outline: as §1
# Canis familiaris [13] = experiment: Inotropic activity determined by evaluating the % change in contractile force (CF) of right ventricle at a dose of 100 ug/kg administered intravenously […]; assay type: functional, Canis lupus familiaris, Heart right ventricle; outline: as §1
# Canis familiaris [14] = experiment: Inotropic activity determined by evaluating the maximum rate of rise in left ventricular pressure at a dose of 100 ug/kg administered intravenously […]; assay type: functional, Canis lupus familiaris, Muscle tissue; outline: as §1
# Canis familiaris [15] = experiment: Inotropic activity determined by evaluating the % change in contractile force (CF) of right ventricle at a dose of 300 ug/kg administered intravenously […]; assay type: functional, Canis lupus familiaris, Heart right ventricle; outline: as §1
# Canis familiaris [16] = experiment: Inotropic activity determined by evaluating the % change in Heart Rate (HR) at a dose of 1000 ug/kg administered intravenously […]; assay type: functional, Canis lupus familiaris; outline: as §1
# Canis familiaris [17] = experiment: Inotropic activity determined by evaluating the maximum rate of rise in left ventricular pressure at a dose of 1000 ug/kg administered intravenously […]; assay type: functional, Canis lupus familiaris, Muscle tissue; outline: as §1
# Canis familiaris [18] = experiment: Inotropic activity determined by evaluating the % change in Systolic Blood Pressure (SBP) at a dose of 300 ug/kg administered intravenously […]; assay type: functional, Canis lupus familiaris, Muscle tissue; outline: as §1
# Canis familiaris [19] = experiment: Inotropic activity determined by evaluating the % change in Cardiac out put (CO)at a dose of 1000 ug/kg administered intravenously […]; assay type: functional, Canis lupus familiaris; outline: as §1
# Canis familiaris [20] = experiment: Inotropic activity determined by evaluating the maximum rate of rise in left ventricular pressure at a dose of 300 ug/kg administered intravenously […]; assay type: functional, Canis lupus familiaris, Muscle tissue; outline: as §1
# Canis familiaris [21] = experiment: Inotropic activity determined by evaluating the % change in Diastolic Blood Pressure (DBP) at a dose of 1000 ug/kg administered intravenously […]; assay type: functional, Canis lupus familiaris; outline: as §1
# Canis familiaris [22] = experiment: Inotropic activity determined by evaluating the % change in contractile force (CF) of right ventricle at a dose of 1000 ug/kg administered intravenously […]; assay type: functional, Canis lupus familiaris, Heart right ventricle; outline: as §1
# Canis familiaris [23] = experiment: Inotropic activity determined by evaluating the % change in Cardiac out put (CO)at a dose of 300 ug/kg administered intravenously […]; assay type: functional, Canis lupus familiaris; outline: as §1
# Canis familiaris [24] = experiment: Inotropic activity determined by evaluating the % change in Diastolic Blood Pressure (DBP) at a dose of 300 ug/kg administered intravenously […]; assay type: functional, Canis lupus familiaris; outline: as §1
# Canis familiaris [25] = experiment: Inotropic activity determined by evaluating the % change in Systolic Blood Pressure (SBP) at a dose of 1000 ug/kg administered intravenously […]; assay type: functional, Canis lupus familiaris, Muscle tissue; outline: as §1
# Canis familiaris [26] = experiment: Inotropic activity determined by evaluating the % change in Heart Rate (HR) at a dose of 300 ug/kg administered intravenously […]; assay type: functional, Canis lupus familiaris, Muscle tissue; outline: as §1
# Canis familiaris [27] = experiment: Inotropic activity determined by evaluating the % change in contractile force (CF) of right ventricle at a dose of 10 ug/kg administered intravenously […]; assay type: functional, Canis lupus familiaris, Heart right ventricle; outline: as §1
# Canis familiaris [28] = experiment: Inotropic activity determined by evaluating the % change in Cardiac out put (CO)at a dose of 10 ug/kg administered intravenously […]; assay type: functional, Canis lupus familiaris; outline: as §1
# Canis familiaris [29] = experiment: Inotropic activity determined by evaluating the % change in Diastolic Blood Pressure (DBP) at a dose of 10 ug/kg administered intravenously […]; assay type: functional, Canis lupus familiaris; outline: as §1
# Canis familiaris [30] = experiment: Inotropic activity determined by evaluating the % change in Heart Rate (HR) at a dose of 10 ug/kg administered intravenously […]; assay type: functional, Canis lupus familiaris; outline: as §1
# Canis familiaris [31] = experiment: Inotropic activity determined by evaluating the maximum rate of rise in left ventricular pressure at a dose of 10 ug/kg administered intravenously […]; assay type: functional, Canis lupus familiaris, Muscle tissue; outline: as §1
# Canis familiaris [32] = experiment: Inotropic activity determined by evaluating the % change in Systolic Blood Pressure (SBP) at a dose of 10 ug/kg administered intravenously […]; assay type: functional, Canis lupus familiaris; outline: as §1
smiles,measurement,setting,value
CC(Nc1ccc(C2=NNC(=O)CC2)cc1)c1ccncc1 (configuration not stated),ED15,Canis familiaris [1],33 µg
CN(C)c1ccc(CNc2ccc(C3=NNC(=O)CC3)cc2)cc1,ED15,Canis familiaris [1],>300 µg
O=C1CCC(c2ccc(NCc3ccncc3)cc2)=NN1,ED15,Canis familiaris [1],>300 µg
O=C1CCC(c2ccc(NCc3cccnc3)cc2)=NN1,ED15,Canis familiaris [1],86 µg
O=C1CCC(c2ccc(NCc3ccnc4ccccc34)cc2)=NN1,ED15,Canis familiaris [1],>300 µg
CC1CC(c2ccc(Nc3ccncc3)cc2)=NNC1=O.Cl (configuration not stated),Change of SBP,Canis familiaris [2],-14.6%
same,Change of DBP,Canis familiaris [3],-9.8%
same,Change of CO,Canis familiaris [4],23.3%
same,ED15,Canis familiaris [1],4.7 µg
same,Change of CF,Canis familiaris [5],22.5%
same,Change of HR,Canis familiaris [6],17.3%
same,Change of DBP,Canis familiaris [7],-26.1%
same,Change of HR,Canis familiaris [8],4.6%
same,ED30,Canis familiaris [9],0.072 mg/kg
same,Change of SBP,Canis familiaris [10],-5.9%
same,dP/dt,Canis familiaris [11],24.2%
same,Change of CO,Canis familiaris [12],10.3%
same,Change of CF,Canis familiaris [13],52.9%
same,dP/dt,Canis familiaris [14],43.8%
CCc1cc(O)nnc1-c1ccc(Nc2ccncc2)cc1.Cl,Change of CF,Canis familiaris [15],2.8%
same,Change of HR,Canis familiaris [16],-2.9%
same,dP/dt,Canis familiaris [17],-0.9%
same,ED15,Canis familiaris [1],>300 µg
same,Change of SBP,Canis familiaris [18],0.4%
same,Change of CO,Canis familiaris [19],8.6%
same,dP/dt,Canis familiaris [20],1%
same,Change of DBP,Canis familiaris [21],-9.3%
same,Change of CF,Canis familiaris [22],4.2%
same,Change of CO,Canis familiaris [23],3.9%
same,ED30,Canis familiaris [9],> 1 mg/kg
same,Change of DBP,Canis familiaris [24],-0.9%
same,Change of SBP,Canis familiaris [25],-5%
same,Change of HR,Canis familiaris [26],-0.1%
CC1CC(=O)NN=C1c1ccc(Nc2ccccn2)cc1.Cl (configuration not stated),Change of CF,Canis familiaris [27],19.5%
same,Change of DBP,Canis familiaris [3],-31%
same,ED15,Canis familiaris [1],3.2 µg
same,Change of CF,Canis familiaris [5],44.4%
same,Change of CO,Canis familiaris [28],12.7%
same,Change of DBP,Canis familiaris [29],-22.4%
same,Change of HR,Canis familiaris [30],5.3%
same,dP/dt,Canis familiaris [31],19.3%
same,Change of HR,Canis familiaris [8],8.9%
same,ED30,Canis familiaris [9],0.022 mg/kg
same,Change of SBP,Canis familiaris [32],-14.1%
same,Change of SBP,Canis familiaris [10],-17.6%
same,dP/dt,Canis familiaris [11],46.4%
same,Change of CO,Canis familiaris [12],15.8%
